Reference: ChEMBL document CHEMBL1240485, “Glycopeptide dendrimer colchicine conjugates targeting cancer cells” (Bioorg Med Chem, 2010)
Calls of active or inactive are those of the source. The calls are words filed in the database; no cut-off is given here. Bridge positions count the residues as written; N and C are the ends. Square brackets hold non-standard residues; d marks the D form. Peptide text beside a SMILES is read from it. I, II: the chains in the order shown. * marks the point of attachment. X1 = COc1cc2c(c(OC)c1OC)-c1ccc(OC)c(=O)cc1[C@@H](N(C(C)=O)C(=O)[C@H](CS)N*)CC2; X2 = O=C(CCS[C@@H]1O[C@H](CO)[C@H](O)[C@H](O)[C@H]1O)*; βGal = OC[C@H]1O[C@@H](*)[C@H](O)[C@@H](O)[C@H]1O; Dap = NC[C@H](N)C(=O)O; Mpa = O=C(O)CCS

Experiments:
[1] = test system: MEF; assay: Cytotoxicity against MEF cells assessed as dead cells at 5 uM after 48 hrs by visual cell counting under the microscope; conditions: mouse
[2] = test system: Jurkat; assay: Cytotoxicity against human Jurkat cells after 48 hrs; format: functional; conditions: read-out: LD50 (the source's name)
Method in brief: (§1)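 Jurkat cells were grown in RPMI with 10% FCS, penicillin/streptomycin and L-glutamine at 37 °C and 5% CO2. They were seeded at 50,000 cells/mL and cultured overnight, then given compound from sterile water stock and held 48 h. Propidium iodide was added 2 min before FACS (excitation 488 nm). Dead cells were counted at 5 µM final. LD50 was derived from dose–response curves.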

[3] = test system: Jurkat; assay: Cytotoxicity against human Jurkat cells assessed as dead cells at 5 uM after 48 hrs by propidium iodide-based FACS flow cytometry; format: functional
Method in brief: as §1

[4] = test system: Jurkat; assay: Cytotoxicity against human Jurkat cells at 5 uM after 48 hrs; format: functional, cell-based
Method in brief: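 Jurkat cells (RPMI, 10% FCS, 37 °C, 5% CO2) seeded at 50,000 cells per mL, grown overnight, then dosed with colchicine–dendrimer conjugate at 5 μM final from sterile water stock. After 48 h, propidium iodide added 2 min before FACS (excitation 488 nm); dead vs healthy cells counted, reported as % dead cells.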

SMILES: COc1cc2c(c(OC)c1OC)-c1ccc(OC)c(=O)cc1[C@@H](N(C(C)=O)C(=O)[C@H](CS)NC(=O)[C@H](CC(=O)O)NC(=O)[C@H](CC(C)C)NC(=O)[C@H](Cc1ccc(O)cc1)NC(=O)[C@@H](NC(=O)[C@H](CNC(=O)[C@H](C)NC(=O)[C@H](CO)NC(=O)[C@H](CC(=O)O)NC(=O)[C@H](Cc1ccccc1)NC(=O)CCS[C@@H]1O[C@H](CO)[C@H](O)[C@H](O)[C@H]1O)NC(=O)[C@H](C)NC(=O)[C@H](CO)NC(=O)[C@H](CC(=O)O)NC(=O)[C@H](Cc1ccccc1)NC(=O)CCS[C@@H]1O[C@H](CO)[C@H](O)[C@H](O)[C@H]1O)[C@@H](C)O)CC2 (I: [Mpa](βGal)FDSA[Dap]TYLD-X1 / II: [Mpa](βGal)FDSA; amide I:6-II:C) [listing 1 of 2 here]
- Activity [1]: 68%

SMILES: COc1cc2c(c(OC)c1OC)-c1ccc(OC)c(=O)cc1[C@@H](N(C(C)=O)C(=O)[C@H](CS)NC(=O)[C@H](CC(=O)O)NC(=O)[C@H](CC(C)C)NC(=O)[C@H](Cc1ccc(O)cc1)NC(=O)[C@@H](NC(=O)[C@H](CNC(=O)[C@H](C)NC(=O)[C@H](CO)NC(=O)[C@H](CC(=O)O)NC(=O)[C@H](Cc1ccccc1)NC(=O)CCS[C@@H]1O[C@H](CO)[C@H](O)[C@H](O)[C@H]1O)NC(=O)[C@H](C)NC(=O)[C@H](CO)NC(=O)[C@H](CC(=O)O)NC(=O)[C@H](Cc1ccccc1)NC(=O)CCS[C@@H]1O[C@H](CO)[C@H](O)[C@H](O)[C@H]1O)[C@@H](C)O)CC2 (I: [Mpa](βGal)FDSA[Dap]TYLD-X1 / II: [Mpa](βGal)FDSA; amide I:6-II:C) [listing 2 of 2 here]
- CC50 [2]: 1.53 µM
- Activity [3]: <=91%

SMILES: COc1cc2c(c(OC)c1OC)-c1ccc(OC)c(=O)cc1[C@@H](N(C(C)=O)C(=O)[C@H](CS)NC(=O)[C@H](CC(=O)O)NC(=O)[C@H](CC(C)C)NC(=O)[C@H](Cc1ccc(O)cc1)NC(=O)[C@@H](NC(=O)[C@H](CNC(=O)[C@H](C)NC(=O)[C@H](CO)NC(=O)[C@H](CC(N)=O)NC(=O)[C@H](Cc1ccccc1)NC(=O)CCS[C@@H]1O[C@H](CO)[C@H](O)[C@H](O)[C@H]1O)NC(=O)[C@H](C)NC(=O)[C@H](CO)NC(=O)[C@H](CC(N)=O)NC(=O)[C@H](Cc1ccccc1)NC(=O)CCS[C@@H]1O[C@H](CO)[C@H](O)[C@H](O)[C@H]1O)[C@@H](C)O)CC2 (I: [Mpa](βGal)FNSA[Dap]TYLD-X1 / II: [Mpa](βGal)FNSA; amide I:6-II:C) [listing 1 of 2 here]
- Activity [1]: 6%

SMILES: COc1cc2c(c(OC)c1OC)-c1ccc(OC)c(=O)cc1[C@@H](N(C(C)=O)C(=O)[C@H](CS)NC(=O)[C@H](CC(=O)O)NC(=O)[C@H](CC(C)C)NC(=O)[C@H](Cc1ccc(O)cc1)NC(=O)[C@@H](NC(=O)[C@H](CNC(=O)[C@H](C)NC(=O)[C@H](CO)NC(=O)[C@H](CC(N)=O)NC(=O)[C@H](Cc1ccccc1)NC(=O)CCS[C@@H]1O[C@H](CO)[C@H](O)[C@H](O)[C@H]1O)NC(=O)[C@H](C)NC(=O)[C@H](CO)NC(=O)[C@H](CC(N)=O)NC(=O)[C@H](Cc1ccccc1)NC(=O)CCS[C@@H]1O[C@H](CO)[C@H](O)[C@H](O)[C@H]1O)[C@@H](C)O)CC2 (I: [Mpa](βGal)FNSA[Dap]TYLD-X1 / II: [Mpa](βGal)FNSA; amide I:6-II:C) [listing 2 of 2 here]
- CC50 [2]: 5.52 µM
- Activity [3]: 19%

SMILES: COc1cc2c(c(OC)c1OC)-c1ccc(OC)c(=O)cc1[C@@H](N(C(C)=O)C(=O)[C@H](CS)NC(=O)[C@H](CCCCNC(=O)CCS[C@@H]1O[C@H](CO)[C@H](O)[C@H](O)[C@H]1O)NC(=O)[C@H](Cc1ccccc1)NC(=O)[C@H](CCCNC(=N)N)NC(=O)[C@H](CC(N)=O)NC(=O)[C@H](CNC(=O)[C@@H](NC(=O)[C@H](CCC(=O)O)NC(=O)[C@H](CC(=O)O)NC(=O)CNC(=O)CCS[C@@H]1O[C@H](CO)[C@H](O)[C@H](O)[C@H]1O)[C@@H](C)O)NC(=O)[C@@H](NC(=O)[C@H](CCC(=O)O)NC(=O)[C@H](CC(=O)O)NC(=O)CNC(=O)CCS[C@@H]1O[C@H](CO)[C@H](O)[C@H](O)[C@H]1O)[C@@H](C)O)CC2 (I: [Mpa](βGal)GDET[Dap]NRFK(X2)-X1 / II: [Mpa](βGal)GDET; amide I:6-II:C)
- Activity [4]: inactive

SMILES: COc1cc2c(c(OC)c1OC)-c1ccc(OC)c(=O)cc1[C@@H](N(C(C)=O)C(=O)[C@H](CS)NC(=O)[C@H](CCCCNC(=O)CCS[C@@H]1O[C@H](CO)[C@H](O)[C@H](O)[C@H]1O)NC(=O)[C@H](Cc1ccccc1)NC(=O)[C@H](CCCNC(=N)N)NC(=O)[C@H](CC(N)=O)NC(=O)[C@H](CNC(=O)[C@@H](NC(=O)[C@H](CCC(=O)O)NC(=O)[C@H](CC(N)=O)NC(=O)CNC(=O)CCS[C@@H]1O[C@H](CO)[C@H](O)[C@H](O)[C@H]1O)[C@@H](C)O)NC(=O)[C@@H](NC(=O)[C@H](CCC(=O)O)NC(=O)[C@H](CC(N)=O)NC(=O)CNC(=O)CCS[C@@H]1O[C@H](CO)[C@H](O)[C@H](O)[C@H]1O)[C@@H](C)O)CC2 (I: [Mpa](βGal)GNET[Dap]NRFK(X2)-X1 / II: [Mpa](βGal)GNET; amide I:6-II:C)
- Activity [4]: inactive

SMILES: COc1cc2c(c(OC)c1OC)-c1ccc(OC)c(=O)cc1[C@@H](N(C(C)=O)C(=O)[C@H](CS)NC(=O)[C@H](CC(=O)O)NC(=O)[C@H](Cc1cnc[nH]1)NC(=O)[C@H](CCCNC(=N)N)NC(=O)[C@@H](NC(=O)[C@H](CNC(=O)[C@H](C)NC(=O)[C@H](Cc1cnc[nH]1)NC(=O)[C@H](CCCNC(=N)N)NC(=O)CNC(=O)CCS[C@@H]1O[C@H](CO)[C@H](O)[C@H](O)[C@H]1O)NC(=O)[C@H](C)NC(=O)[C@H](Cc1cnc[nH]1)NC(=O)[C@H](CCCNC(=N)N)NC(=O)CNC(=O)CCS[C@@H]1O[C@H](CO)[C@H](O)[C@H](O)[C@H]1O)[C@@H](C)O)CC2 (I: [Mpa](βGal)GRHA[Dap]TRHD-X1 / II: [Mpa](βGal)GRHA; amide I:6-II:C) [listing 1 of 2 here]
- Activity [1]: 51%

SMILES: COc1cc2c(c(OC)c1OC)-c1ccc(OC)c(=O)cc1[C@@H](N(C(C)=O)C(=O)[C@H](CS)NC(=O)[C@H](CC(=O)O)NC(=O)[C@H](Cc1cnc[nH]1)NC(=O)[C@H](CCCNC(=N)N)NC(=O)[C@@H](NC(=O)[C@H](CNC(=O)[C@H](C)NC(=O)[C@H](Cc1cnc[nH]1)NC(=O)[C@H](CCCNC(=N)N)NC(=O)CNC(=O)CCS[C@@H]1O[C@H](CO)[C@H](O)[C@H](O)[C@H]1O)NC(=O)[C@H](C)NC(=O)[C@H](Cc1cnc[nH]1)NC(=O)[C@H](CCCNC(=N)N)NC(=O)CNC(=O)CCS[C@@H]1O[C@H](CO)[C@H](O)[C@H](O)[C@H]1O)[C@@H](C)O)CC2 (I: [Mpa](βGal)GRHA[Dap]TRHD-X1 / II: [Mpa](βGal)GRHA; amide I:6-II:C) [listing 2 of 2 here]
- CC50 [2]: 1.5 µM
- Activity [3]: 91%

SMILES: CC[C@H](C)[C@H](NC(=O)[C@@H]1CCCN1C(=O)[C@H](CNC(=O)[C@@H]1CCCN1C(=O)CNC(=O)[C@H](CC(=O)O)NC(=O)[C@H](CCCCNC(=O)CCS[C@@H]1O[C@H](CO)[C@H](O)[C@H](O)[C@H]1O)NC(=O)CCS[C@@H]1O[C@H](CO)[C@H](O)[C@H](O)[C@H]1O)NC(=O)[C@@H]1CCCN1C(=O)CNC(=O)[C@H](CC(=O)O)NC(=O)[C@H](CCCCNC(=O)CCS[C@@H]1O[C@H](CO)[C@H](O)[C@H](O)[C@H]1O)NC(=O)CCS[C@@H]1O[C@H](CO)[C@H](O)[C@H](O)[C@H]1O)C(=O)N[C@@H](CCC(=O)O)C(=O)N[C@H](C(=O)N[C@@H](CS)C(=O)N(C(C)=O)[C@H]1CCc2cc(OC)c(OC)c(OC)c2-c2ccc(OC)c(=O)cc21)C(C)C (I: [Mpa](βGal)K(X2)DGP[Dap]PIEV-X1 / II: [Mpa](βGal)K(X2)DGP; amide I:6-II:C)
- Activity [4]: inactive

SMILES: CC[C@H](C)[C@H](NC(=O)[C@@H]1CCCN1C(=O)[C@H](CNC(=O)[C@@H]1CCCN1C(=O)CNC(=O)[C@H](CC(N)=O)NC(=O)[C@H](CCCCNC(=O)CCS[C@@H]1O[C@H](CO)[C@H](O)[C@H](O)[C@H]1O)NC(=O)CCS[C@@H]1O[C@H](CO)[C@H](O)[C@H](O)[C@H]1O)NC(=O)[C@@H]1CCCN1C(=O)CNC(=O)[C@H](CC(N)=O)NC(=O)[C@H](CCCCNC(=O)CCS[C@@H]1O[C@H](CO)[C@H](O)[C@H](O)[C@H]1O)NC(=O)CCS[C@@H]1O[C@H](CO)[C@H](O)[C@H](O)[C@H]1O)C(=O)N[C@@H](CCC(=O)O)C(=O)N[C@H](C(=O)N[C@@H](CS)C(=O)N(C(C)=O)[C@H]1CCc2cc(OC)c(OC)c(OC)c2-c2ccc(OC)c(=O)cc21)C(C)C (I: [Mpa](βGal)K(X2)NGP[Dap]PIEV-X1 / II: [Mpa](βGal)K(X2)NGP; amide I:6-II:C)
- Activity [4]: inactive

SMILES: COc1cc2c(c(OC)c1OC)-c1ccc(OC)c(=O)cc1[C@@H](NC(C)=O)CC2 [COLCHICINE]
- Activity [1]: 57%
- CC50 [2]: 0.02 µM
- Activity [3]: 85%
